Only some compounds are listed: those with a hit (about 2.5% of all), similar ones and a draw of the others.
NR2E3 ag-1: NR2E3 (human) agonism; Q9Y5X4; GST-NR2E3/biotin-RetCOR TR-FRET, 1536-well; inhibition of corepressor binding, % at 4.78 µM; hit rate 0.12% among 320,000;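 active = percent inhibition above the cutoff of mean plus 3 SD of all tested compounds, set per screening campaign, cut at about 20% in these data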;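 note: 0% = DMSO wells and 100% = biotin wells as full block of FRET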
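Material – GST-tagged NR2E3 plus biotinylated RetCOR corepressor · Quantity – NR2E3 fusion 1.35 nM · Times – 5 h incubation at 4 °C · Medium – pH 7.5 Tris-based buffer · Technique – TR-FRET, Eu(K)-anti-GST donor, streptavidin-D2 acceptor, ex 340, em 617/671 nm · Benchmarks – high control biotin, low control 0.6% DMSO · Format – 1536-well plates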
ADAM17 inh: inhibits human ADAM17; P78536; recombinant ADAM17, EDANS/DABCYL FRET peptide cleavage; inhibition, % at 6.95 µM; hit rate 0.83% among 370,000; AID 720648;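 active = inhibition above the mean of compounds lying between control limits plus 3 SD, set per campaign, cut at about 8.5% in these data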;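 note: 0% = DMSO-only wells as the low control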
NR2E3 ag-2: activates human NR2E3 receptor; Q9Y5X4; AID 602229; CHO-S Gal4-NCOR/VP16-NR2E3 two-hybrid, luciferase; inhibition of corepressor binding, % at 3.98 µM; hit rate 0.35% among 360,000;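 active = inhibition above the mean of all tested compounds plus 3 SD, cut at about 70% in these data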;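 note: 0% = DMSO with NR2E3 transfected cells and 100% = cells lacking NR2E3 construct; higher means lower luciferase signal from less NR2E3 corepressor binding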
proKLK7 act: proKLK7 (human) activation, primary screen. hit rate 0.9% among 370,000. P49862. activation, % at 7 µM. purified proKLK7, EDANS-DABCYL substrate fluorescence; 100% is mature enzyme control, 0% vehicle;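 active = activation above the mean of all tested compounds plus 3 SD, computed per campaign excluding outliers beyond control limits, cut at about 13% in these data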
ADAM10 inh: inhibitors of human ADAM10; inhibition, % at 7 µM; AID 720582; hit rate 0.62% among 370,000; recombinant ADAM10, EDANS/DABCYL FRET peptide cleavage, 3 h; O14672;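 active = inhibition above a per-campaign cutoff equal to the mean of compounds falling between control-based bounds plus 3 SD, cut at about 20% in these data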;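 note: 0% = DMSO wells while the 100% control is not disclosed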
Target sequence (O14672 214-748 limits assumed): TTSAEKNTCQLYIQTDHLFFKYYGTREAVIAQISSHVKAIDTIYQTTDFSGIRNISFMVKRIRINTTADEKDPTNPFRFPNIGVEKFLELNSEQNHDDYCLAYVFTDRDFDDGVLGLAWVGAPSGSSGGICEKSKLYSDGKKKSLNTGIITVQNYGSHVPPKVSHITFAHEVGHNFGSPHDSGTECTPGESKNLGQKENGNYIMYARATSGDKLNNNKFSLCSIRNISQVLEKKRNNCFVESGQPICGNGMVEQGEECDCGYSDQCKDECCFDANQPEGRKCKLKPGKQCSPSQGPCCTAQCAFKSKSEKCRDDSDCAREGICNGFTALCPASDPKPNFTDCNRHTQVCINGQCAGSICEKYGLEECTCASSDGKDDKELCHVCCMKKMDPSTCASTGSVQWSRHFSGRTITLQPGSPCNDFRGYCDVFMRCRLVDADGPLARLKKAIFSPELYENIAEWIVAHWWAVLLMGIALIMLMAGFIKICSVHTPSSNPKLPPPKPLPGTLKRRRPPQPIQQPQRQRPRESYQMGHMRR
GASC-1 inh: blocks human GASC-1 demethylase activity; Q9H3R0; GST-JMJD2C(1-420) H3K9me3 demethylation, DELFIA europium; inhibition, % at 2.35 µM; hit rate 0.069% among 330,000;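 active = more than half of a compound's replicate wells show inhibition beyond 50%, single wells judged on their own value; inconclusive = some, but no more than half, of replicates pass 50% inhibition; inactive = no replicate passes 50% inhibition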;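 note: signal counts dimethyl H3K9 product captured on neutravidin plate; 0% = median of DMSO wells and 100% = 0.3 times that DMSO median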
NR2E3 ag conf: NR2E3 agonism confirmed in two-hybrid assay | shares compounds with NR2E3 ag-2 | CHO-S mammalian two-hybrid NR2E3-NCOR, luciferase luminescence | inhibition, % at 3.98 µM | hit rate 51% among 2,300;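 active = average inhibition above a cutoff equal to the mean inhibition of all tested compounds plus one SD, cut at about 70% in these data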;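 note: 0% = DMSO in NR2E3 cells and 100% = DMSO in cells lacking NR2E3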
GAL4-VP16 luc: reduces GAL4-VP16 reporter signal in NR2E3 counterscreen. inhibition, % at 3.98 µM. CHO-S GAL4-VP16 luciferase reporter, luminescence. hit rate 29% among 2,300. shares compounds with NR2E3 ag-2. AID 624379;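 active = mean inhibition above a cutoff equal to the average over all tested compounds plus one standard deviation, cut at about 70% in these data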;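 note: luciferase from a UAS reporter driven by GAL4-VP16 transactivation; 0% = DMSO with VP16-transfected cells and 100% = DMSO with cells lacking VP16; higher means less reporter light so more repression of VP16 activity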
* = called active by the depositor; i = inactive; u = inconclusive; x = no result given.

SMILES	NR2E3 ag-1	ADAM17 inh	NR2E3 ag-2	proKLK7 act	ADAM10 inh	GASC-1 inh	NR2E3 ag conf	GAL4-VP16 luc
CCc1ccc(CN2CCC(Oc3cc(C(=O)NC4CC4)ccc3OC)CC2)cc1	x	-6.5	17.5	0.4	-11.5	x	x	x
Cc1ccc(/C=C/S(=O)(=O)NCC(=O)OCC(=O)N2CC(=O)Nc3ccccc32)cc1	0.6	-1.2	-9.2	0.1	-11.1	-1.3	x	x
CCC(Cc1ccccc1)NS(=O)(=O)c1ccc2c(c1)NC(=O)C(C)S2 (stereo unspecified)	3.9	5.5	49.2	0.7	10.1	-0.1	62.0	50.2
COc1ccc(O)c(/C=N/Nc2nc(Nc3ccccc3)nc(-n3nc(C)cc3C)n2)c1	2.2	10.8*	96.4*	-17.4	14.1	11.6	11.2	-78.1
CCCCCCCCC[n+]1cccc2c3ccccc3ccc21	4.4	x	82.1*	x	x	3.5	99.1*	73.9*
Cc1ccc2nc(-c3ccccn3)c(NC3CCCC3)n2c1	1.3	-7.9	60.1	0.1	-6.3	-1.2	-33.6	-79.2
O=C1NC(=S)SC1=Cc1ccccc1Cl	x	0.8	66.9	-0.4	5.2	x	79.0*	73.0*
CN(C)c1ccc(NC(=O)Nc2ccc3c(c2)c(=O)n(C)n3Cc2ccccc2)cc1	x	-48.1	-0.8	-1.0	-179.2	x	x	x
Cc1ccnc(NC(=S)N2CCN(c3cccc(C(F)(F)F)c3)CC2)c1	-58.7	2.5	84.0*	0.1	-0.3	-0.5	91.3*	33.2
OCC1OC(n2ccc3c2ncn2ncnc32)C(O)C1O (stereo unspecified)	x	-3.5	57.5	-0.3	-9.7	x	7.5	12.6
CCCCN(C(=O)c1ccc2c(c1)OCCO2)c1c(N)n(CC(C)C)c(=O)[nH]c1=O	-0.6	-0.7	9.2	0.5	-4.7	-4.7	x	x
CC1=C(C(=O)N2CCCCCC2)CC(CC(=O)NC2CCCC2)C(=O)N1Cc1ccc(F)cc1 (stereo unspecified)	x	1.5	-12.4	0.0	2.1	x	x	x
CCOC(=O)Cn1c(=O)c(-c2cc(Br)ccc2N)nc2ccccc21	0.6	-3.3	75.6*	-0.1	4.9	1.8	80.1*	68.1
CCOC(=O)c1cccc(NC(=O)CN(c2ccc(OC)cc2)S(=O)(=O)c2c(C)noc2C)c1	-0.3	3.7	-3.3	-0.2	11.5	8.6	x	x
N#CCC(=O)N/N=C/c1cc(Br)ccc1OCc1cccc2ccccc12	-1.2	0.1	-23.1	-0.8	4.3	-3.7	x	x
Cc1ccc(S(=O)(=O)N(C)c2ccc(OCc3cccc(C)c3)cc2)cc1	1.2	3.4	-19.6	-0.4	1.6	-17.0	x	x
CCCc1ccc(C(C)NC(=S)NC2CCCCC2)cc1 (stereo unspecified)	x	2.0	50.9	0.3	5.9	-2.4	41.8	51.0
COc1ccc(CN(C(=O)CSc2nnc(-c3ccc(F)cc3)o2)c2ccc(F)cc2)cc1	0.1	2.1	-13.4	0.4	6.6	-1.6	x	x
COc1cnc(-c2ccccn2)nc1N(C)c1ccccc1	-1.8	-1.6	105.5*	0.3	-9.1	8.3	94.0*	-23.2
O=C(COc1cc2oc(=O)cc(-c3ccccc3)c2cc1Cl)NC(Cc1c[nH]c2ccc(O)cc12)C(=O)O (stereo unspecified)	0.4	1.9	20.7	0.5	-15.9	3.7	x	x
Cc1cccc(C)c1Nc1c(-c2ccccn2)nc2ccccn12	-0.5	-8.7	76.8*	-0.5	-10.8	0.1	16.7	2.2
COc1ccccc1C(=O)Nc1ccc(S(=O)(=O)N2CCc3ccccc32)cc1	-1.5	3.1	-12.2	-0.4	5.7	0.1	x	x
CC(Oc1ccc(Br)cc1)c1nc2c3ccccc3nc(=S)n2[nH]1 (stereo unspecified)	-1.3	-2.3	82.8*	0.1	6.0	-17.5	89.0*	41.0
CC(C)(C)c1ccc(-c2noc(CCC(N)=O)n2)cc1	-0.4	-4.9	79.9*	-0.2	-4.1	12.6	77.8*	77.4*
CN1C(=O)/C(=C/c2cccc(Cl)c2)Sc2ccc(C(=O)N3CCCC3)cc21	-3.8	-1.6	x	-3.1	0.6	4.9	x	x
SMILES	NR2E3 ag-1	ADAM17 inh	NR2E3 ag-2	proKLK7 act	ADAM10 inh	GASC-1 inh	NR2E3 ag conf	GAL4-VP16 luc
C#CCNC(=O)C[C@H]1C[C@@]2(C(=O)OC)C(=C[C@H](C3CCCC3)O[C@@H]2C)N(CCCCCCCC)C1=O	x	6.3	x	-0.1	-1.0	x	x	x
Cc1ccc(C(=O)NC2CCCc3c2cnn3-c2ccc(F)cc2F)cn1 (stereo unspecified)	2.2	0.3	100.5*	0.1	2.8	-4.4	95.2*	79.0*
COc1ccc(S(=O)(=O)N2CCCCC2)cc1NC(=S)Nc1ccccc1	-2.6	-2.4	90.7*	-1.4	-0.5	1.9	86.4*	-12.2
CC(NC(=O)c1cc(COc2ccc3ncccc3c2)on1)c1ccc(F)cc1 (stereo unspecified)	1.0	5.7	85.5*	0.8	7.6	3.9	96.4*	88.0*
C=C1C(=O)OC2C=C(CO)C3OC3C3OC3(C)CC(OC(=O)/C(=C/C)COC(C)=O)C12 (stereo unspecified)	x	-1.8	85.8*	-0.4	-6.0	x	30.3	20.6
O=C1C=C[C@H]2CC[C@@H](O)[C@@H]1[C@@H]2Sc1ccccc1	x	-3.5	x	0.1	-1.3	x	x	x
CC(C)NC(=O)Nc1ccc2c(c1)C(=O)N([C@@H](C)CO)C[C@@H](C)[C@@H](CN(C)S(=O)(=O)c1ccc(F)cc1)O2	x	-2.6	5.4	0.8	-18.7	22.2	x	x
Nc1ccc(S(=O)(=O)Nc2nccc(/C=C/c3ccc(Cl)cc3Cl)n2)cc1	0.9	-2.8	14.8	-0.5	-7.5	5.7	x	x
Cc1ccc(C(=O)C(C)OC(=O)Cn2c(C)csc2=O)cc1 (stereo unspecified)	-5.1	2.0	-0.9	-0.3	-1.9	7.4	x	x
C/C(=N/NC(=O)CNC(=O)Cc1ccccc1)c1ccc(Cl)cc1	-0.7	-2.6	-30.4	0.5	-9.7	-1.9	x	x
O=c1[nH]c(CN2CCN(c3ccccn3)CC2)nc2c(Br)cc(Br)cc12	15.7	-1.6	9.8	0.9	-1.9	6.0	x	x
COc1ccccc1NC(=O)CSc1nc2[nH]ncc2c(=O)[nH]1	-3.9	-1.6	-4.0	0.1	1.2	-2.4	x	x
O=c1c(Br)ccc(Br)cc1Br	x	-1.8	70.9*	0.1	-10.5	x	99.7*	45.9
COc1ccc(C)cc1S(=O)(=O)N(CC(=O)N1CCOCC1)Cc1ccccc1	-2.5	-3.3	-19.4	0.0	1.3	0.3	x	x
